Measured values as given in ChEMBL document CHEMBL5329154, “Novel 1,2,4-oxadiazole compounds as PPAR-α ligand agonists: a new strategy for the design of antitumour compounds” (RSC Med Chem, 2023).

Experiments:
[1] = Cytotoxicity against human RPTEC assessed as reduction in cell viability incubated for 72 hrs under normoxic condition by SRB assay; type: toxicity, cell-based; details: RPTEC cells
Procedure, shortened: (§1)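 Cells in DMEM with 2 mM L-glutamine, 10% FBS, penicillin and streptomycin at 37 °C, 5% CO2. Tumour cells (A498, DU-145) kept at hypoxia (1% O2); non-tumour cells (RPTEC, WPMY-1) at normoxia (20–21% O2). Seeded 2 × 10^4 cells/well, grown 12 h, then dosed 72 h at 0.20–100 μM (ten twofold steps, 0.5% DMSO). Fixed in cold 10% TCA, stained with 0.4% SRB, dye solubilised in 10 mM Tris, OD read at 540 nm. CC50 from non-linear regression.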

[2] = test system: A498; assay: Cytotoxicity against human A498 cells assessed as reduction in cell viability incubated for 72 hrs under hypoxic condition by SRB assay; type: functional; procedure, shortened: as §1
[3] = Cytotoxicity against human WPMY-1 cells assessed as reduction in cell viability incubated for 72 hrs under normoxic condition by SRB assay; type: toxicity, cell-based; procedure, shortened: as §1
[4] = test system: DU-145; assay: Cytotoxicity against human DU-145 cells assessed as reduction in cell viability incubated for 72 hrs under hypoxic condition by SRB assay; type: functional; procedure, shortened: as §1
[5] = molecular target: T1, Peroxisome proliferator-activated receptor alpha (Homo sapiens, UniProt Q07869); assay: Agonist activity at GAL4-tagged PPARalpha in human RPTEC assessed as transcriptional activation incubated for 72 hrs under normoxic condition by luciferase assay; type: cell-based
T1 sequence (Q07869 whole entry): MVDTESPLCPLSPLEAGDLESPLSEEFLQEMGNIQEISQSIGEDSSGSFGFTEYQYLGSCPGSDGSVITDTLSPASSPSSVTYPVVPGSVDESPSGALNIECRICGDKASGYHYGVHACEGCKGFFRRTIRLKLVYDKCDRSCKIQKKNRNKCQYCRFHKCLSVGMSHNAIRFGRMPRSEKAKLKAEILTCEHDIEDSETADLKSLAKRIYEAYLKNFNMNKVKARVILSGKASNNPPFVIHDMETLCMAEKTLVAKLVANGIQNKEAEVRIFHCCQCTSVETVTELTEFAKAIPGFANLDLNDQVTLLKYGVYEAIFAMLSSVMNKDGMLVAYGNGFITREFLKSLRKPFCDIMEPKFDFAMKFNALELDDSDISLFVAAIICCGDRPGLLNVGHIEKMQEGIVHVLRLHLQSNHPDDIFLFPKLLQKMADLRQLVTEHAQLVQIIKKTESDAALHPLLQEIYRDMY

[6] = molecular target: T1, Peroxisome proliferator-activated receptor alpha; assay: Agonist activity at GAL4-tagged PPARalpha in human A498 cells assessed as transcriptional activation incubated for 72 hrs under hypoxic condition by luciferase assay; type: cell-based
[7] = molecular target: T1, Peroxisome proliferator-activated receptor alpha; assay: Agonist activity at GAL4-tagged PPARalpha in human WPMY-1 cells assessed as transcriptional activation incubated for 72 hrs under normoxic condition by luciferase assay; type: cell-based
[8] = molecular target: T1, Peroxisome proliferator-activated receptor alpha; assay: Agonist activity at GAL4-tagged PPARalpha in human DU-145 cells assessed as transcriptional activation incubated for 72 hrs under hypoxic condition by luciferase assay; type: cell-based

Row | Structure (SMILES) | CC50 at 72 h [1] | CC50 [2] | CC50 at 72 h [3] | CC50 [4] | EC50 [5] | EC50 [6] | EC50 [7] | EC50 [8]
1 | c1cncc(-c2noc(-c3ccsc3)n2)c1 | 63.3 µM | 1.32 µM | 71.1 µM | 1.57 µM | – | – | – | –
2 | c1cncc(-c2noc(-c3cc[nH]c3)n2)c1 | 92 µM | 2.52 µM | 96.9 µM | 3.97 µM | – | – | – | –
3 | c1cncc(-c2noc(C3CCCC3)n2)c1 | 84.4 µM | 1.79 µM | 96.4 µM | 2.81 µM | – | – | – | –
4 | CCCCCc1nc(-c2cccnc2)no1 | 81.7 µM | 1.66 µM | 92.7 µM | 1.93 µM | – | – | – | –
5 | c1cncc(-c2noc(-c3ncsn3)n2)c1 | 45.5 µM | 2.2 µM | 53.7 µM | 2.79 µM | – | – | – | –
6 | C1=CC(c2nc(-c3cccnc3)no2)CC1 (stereo unspecified) | 74.8 µM | 1.53 µM | 88 µM | 1.81 µM | 0.21 µM | 0.47 µM | 0.73 µM | 1.5 µM
7 | C1=CC(c2nc(-c3cccnc3)no2)=CC1 | 66.7 µM | 1.37 µM | 78.6 µM | 1.63 µM | – | – | – | –
8 | Cn1ccc(-c2nc(-c3cccnc3)no2)c1 | 87.2 µM | 2.01 µM | 91.8 µM | 3.46 µM | – | – | – | –
9 | c1cncc(-c2noc(-c3nnon3)n2)c1 | 61.2 µM | 2.64 µM | 70.1 µM | 2.63 µM | – | – | – | –
10 | c1cncc(-c2noc(-c3nc[nH]n3)n2)c1 | 93.6 µM | 3.91 µM | 98.1 µM | 5.73 µM | – | – | – | –
11 | Cc1cccc(Nc2cc(Cl)nc(CSC(=O)O)n2)c1C | 54.1 µM | 2.94 µM | 62.9 µM | 3.21 µM | – | – | – | –
12 | Cn1cnc(-c2nc(-c3cccnc3)no2)n1 | 90.9 µM | 4.83 µM | 94.9 µM | 6.82 µM | – | – | – | –
13 | Cn1nnc(-c2nc(-c3cccnc3)no2)n1 | 89 µM | 3.42 µM | 93.4 µM | 5.14 µM | – | – | – | –
14 | C1=C(c2nc(-c3cccnc3)no2)CCC1 | 68.4 µM | 1.39 µM | 81.3 µM | 1.68 µM | – | – | – | –
15 | c1cncc(-c2noc(-c3nnsn3)n2)c1 | 38.7 µM | 1.21 µM | 46.7 µM | 1.45 µM | – | – | – | –
16 | c1cncc(-c2noc(-c3ncon3)n2)c1 | 67.5 µM | 3.76 µM | 77.7 µM | 3.43 µM | – | – | – | –
17 | c1cncc(-c2noc(-c3nn[nH]n3)n2)c1 | 95.2 µM | 5.28 µM | 99.2 µM | 7.49 µM | – | – | – | –
18 | c1cncc(-c2noc(-c3ccoc3)n2)c1 | 54.8 µM | 1.52 µM | 62.5 µM | 1.83 µM | – | – | – | –
